Measurements from ChEMBL document CHEMBL2146408, “Primary amino acid derivatives: compounds with anticonvulsant and neuropathic pain protection activities” (J Med Chem, 2011).
Activity calls are given as the source filed them. The calls are words filed in the database; no cut-off is given here.

Key:
Mus musculus [1] = assay: Antinociceptive activity in ip dosed NMRI mouse assessed as inhibition of formalin-induced neuropathic pain after 30 mins; assay type: functional; settings: 0.5 h
How it was run: (§1)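 NMRI mice dosed ip at UCB Pharma, then tested in the formalin model of neuropathic pain. ED50 in mg/kg read 30 min after administration. Single-dose runs report the percentage protected.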

Mus musculus [2] = assay: Anticonvulsant activity in ip dosed NMRI mouse assessed as protection against maximal electroshock-induced seizure after 30 mins; assay type: functional; settings: 0.5 h
How it was run: (§2)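 Adult male NMRI mice dosed ip (UCB Pharma). MES test run per the Klitgaard procedure. […] Single-dose runs report the percentage of animals protected.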

Mus musculus [3] = assay: Anticonvulsant activity in ip dosed NMRI mouse assessed as protection against 6 Hz psychomotor seizure after 30 mins; assay type: functional; settings: 0.5 h; for minimal effective dose: read-out: MED
How it was run: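 Adult male NMRI mice dosed ip (UCB Pharma). 6 Hz psychomotor seizure model at 44 mA, per Kaminski and co-workers.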

[4] = Neurotoxicity in ip dosed CF1 mouse assessed as minimal motor impairment after 30 mins; assay type: toxicity, organism-based; settings: in vivo
Mus musculus [5] = organism: Mus musculus; assay: Protective index, ratio of TD50 for NMRI mouse to ED50 for NMRI mouse by maximal electroshock seizure test; assay type: functional
How it was run: (§3)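 Protective index computed as rotorod (mice) or behavioral (rats) TD50 divided by MES ED50, both in mg/kg in the same species and route.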

Mus musculus [6] = organism: Mus musculus; assay: Protective index, ratio of TD50 for NMRI mouse to ED50 for NMRI mouse formalin-induced neuropathic pain model; assay type: functional
[7] = Neurotoxicity in po dosed Sprague-Dawley rat assessed as minimal motor impairment after 30 mins by rotorod test; assay type: toxicity, organism-based; settings: in vivo
[8] = Neurotoxicity in ip dosed NMRI mouse assessed as minimal motor impairment after 30 mins; assay type: toxicity, organism-based; settings: in vivo
How it was run: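 Adult male NMRI mice dosed ip at UCB Pharma. Neurological toxicity was scored on the rotorod test 30 min after dosing.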

Mus musculus [9] = assay: Anticonvulsant activity in NMRI mouse assessed as protection against subcutaneous pentylenetetrazol-induced seizure at 30 to 300 mg/kg, ip after 0.5 to 4 hrs; assay type: functional, organism-based
Mus musculus [10] = assay: Anticonvulsant activity in ip dosed CF1 mouse assessed as protection against maximal electroshock-induced seizure after 30 mins; assay type: functional; settings: 0.5 h
How it was run: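 Adult male albino CF-1 (Carworth Farms No. 1) mice dosed ip under the NINDS ASP; maximal electroshock seizure test. For compounds with sufficient activity, a dose-response curve was run at the time of peak effect (hours).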

Mus musculus [11] = assay: Anticonvulsant activity in NMRI mouse assessed as protection against maximal electroshock-induced seizure at 46 mg/kg, ip after 30 mins; assay type: functional; settings: route intraperitoneal; how it was run: as §2
Mus musculus [12] = assay: Antinociceptive activity in NMRI mouse assessed as inhibition of formalin-induced neuropathic pain at 83 mg/kg, ip after 30 mins; assay type: functional; set-up: scale not given: the % may be the effect or the level left; settings: route intraperitoneal; how it was run: as §1
Rattus norvegicus [13] = assay: Anticonvulsant activity in po dosed Sprague-Dawley rat assessed as protection against maximal electroshock-induced seizure after 30 mins; assay type: functional; settings: 0.5 h
Rattus norvegicus [14] = organism: Rattus norvegicus; assay: Protective index, ratio of TD50 for Sprague-Dawley rat to ED50 for Sprague-Dawley rat by maximal electroshock seizure test; assay type: functional; how it was run: as §3
Mus musculus [15] = assay: Antinociceptive activity in NMRI mouse assessed as inhibition of formalin-induced neuropathic pain at 74 mg/kg, ip after 30 mins; assay type: functional; set-up: scale not given: the % may be the effect or the level left; settings: route intraperitoneal; how it was run: as §1
Mus musculus [16] = assay: Antinociceptive activity in NMRI mouse assessed as inhibition of formalin-induced neuropathic pain at 75 mg/kg, ip after 30 mins; assay type: functional; set-up: scale not given: the % may be the effect or the level left; settings: route intraperitoneal; how it was run: as §1

Work on `CCC[C@@H](N)C(=O)NCc1ccccc1` yielded an ED50 (Mus musculus [1]) of 35 mg/kg, an ED50 (Mus musculus [2]) of 21 mg/kg and a minimal effective dose (Mus musculus [3]) of 66 mg/kg. The TD50 at 0.5 h [4] was 57 mg/kg, the “Ratio TD50/ED50” value (Mus musculus [5]) was 2.8 and the “Ratio TD50/ED50” value (Mus musculus [6]) was 1.6.
Molecule `O=C1NC(=O)C(c2ccccc2)(c2ccccc2)N1` [PHENYTOIN] has a TD50 at 0.5 h [7] greater than 3000 mg/kg.
Work on `C#CCOCC(NC(C)=O)C(=O)NCc1ccccc1` (racemic) yielded a TD50 at 0.5 h [8] of 59 mg/kg.
Work on `NC(CO)C(=O)NCc1ccccc1` (racemic) yielded an ED50 (Mus musculus [1]) greater than 62 mg/kg, an ED50 (Mus musculus [2]) greater than 62 mg/kg and an ED50 (Mus musculus [3]) greater than 62 mg/kg. For the same molecule, the TD50 at 0.5 h [4] was greater than 110 mg/kg and the “Ratio TD50/ED50” value (Mus musculus [6]) was greater than 1.8.
In the case of `CC(C)[C@H](N)C(=O)NCc1ccccc1`, the TD50 at 0.5 h [8] is reported as greater than 300 mg/kg and the Activity (Mus musculus [9]) is reported as “inactive”.
`CC(=O)NC(CO)C(=O)NCc1ccccc1` (racemic) gave an ED50 (Mus musculus [10]) of less than 100 mg/kg and a TD50 at 0.5 h [8] of less than 300 mg/kg.
Work on `NCC(N)C(=O)NCc1ccccc1` (racemic) yielded an ED50 (Mus musculus [2]) greater than 68 mg/kg.
`CCC(C)C(N)C(=O)NCc1ccccc1` (racemic) gave an ED50 (Mus musculus [1]) greater than 22 mg/kg, a minimal effective dose (Mus musculus [2]; read-out: MED) of 46 mg/kg and an ED50 (Mus musculus [3]) greater than 120 mg/kg. For the same molecule, the Activity (Mus musculus [11]) was 100%.
In the case of `CN(C)CC(N)C(=O)NCc1ccccc1` (racemic), the ED50 (Mus musculus [1]) is reported as 83 mg/kg, the ED50 (Mus musculus [2]) is reported as 94 mg/kg and the ED50 (Mus musculus [3]) is reported as greater than 110 mg/kg. For the same molecule, the Activity (Mus musculus [12]) was 14%.
In the case of `C[C@@H](N)C(=O)NCc1ccccc1`, the TD50 at 0.5 h [8] is reported as less than 100 mg/kg, the Activity (Mus musculus [9]) is reported as “inactive” and the ED50 (Rattus norvegicus [13]) is reported as 19 mg/kg. For the same molecule, the TD50 at 0.5 h [7] was greater than 30 mg/kg and the “Ratio TD50/ED50” value (Rattus norvegicus [14]) was greater than 1.5.
Molecule `N[C@H](CO)C(=O)NCc1ccccc1` has an ED50 (Mus musculus [1]) greater than 62 mg/kg, an ED50 (Mus musculus [2]) greater than 62 mg/kg and an ED50 (Mus musculus [3]) greater than 62 mg/kg. For the same molecule, the TD50 at 0.5 h [4] was greater than 110 mg/kg.
`CCCOCC(N)C(=O)NCc1ccccc1` (racemic) gave an ED50 (Mus musculus [1]) greater than 130 mg/kg, an ED50 (Mus musculus [2]) of 69 mg/kg and an ED50 (Mus musculus [3]) greater than 130 mg/kg.
`C#CCOCC(N)C(=O)NCc1ccccc1` (racemic) showed an ED50 (Mus musculus [1]) of 74 mg/kg, an ED50 (Mus musculus [2]) of 46 mg/kg and a minimal effective dose (Mus musculus [3]) of 130 mg/kg. The Activity (Mus musculus [15]) was 27% and the TD50 at 0.5 h [4] was 47 mg/kg.
In the case of `CC(=O)NC(C(=O)NCc1ccccc1)c1ccccn1` (racemic), the ED50 (Mus musculus [10]) is reported as 11 mg/kg.
With `CC(C)(C)[C@@H](N)C(=O)NCc1ccccc1` the Activity (Mus musculus [9]) was “inactive” and the TD50 at 0.5 h [7] was greater than 500 mg/kg.
`CC(=O)NC(C(=O)NCc1ccccc1)c1cccs1` (configuration not stated) showed an ED50 (Mus musculus [10]) of 45 mg/kg.
In the case of `CC(=O)NC(CN(C)C)C(=O)NCc1ccccc1` (racemic), the ED50 (Mus musculus [10]) is reported as less than 30 mg/kg and the TD50 at 0.5 h [8] is reported as less than 100 mg/kg.
`N[C@H](CCO)C(=O)NCc1ccccc1` showed an ED50 (Mus musculus [1]) greater than 67 mg/kg, an ED50 (Mus musculus [2]) greater than 160 mg/kg and an ED50 (Mus musculus [3]) greater than 120 mg/kg.
With `NC(CN1CCOCC1)C(=O)NCc1ccccc1` (racemic) the ED50 (Mus musculus [1]) was 69 mg/kg, the ED50 (Mus musculus [2]) was 89 mg/kg and the ED50 (Mus musculus [3]) was greater than 84 mg/kg.
Molecule `CCC(NC(C)=O)C(=O)NCc1ccccc1` (racemic) has an ED50 (Mus musculus [10]) of less than 100 mg/kg and a TD50 at 0.5 h [8] greater than 300 mg/kg.
With `C[C@H](N)C(=O)NCc1ccccc1` the TD50 at 0.5 h [8] was greater than 300 mg/kg, the Activity (Mus musculus [9]) was “inactive” and the ED50 (Rattus norvegicus [13]) was greater than 80 mg/kg. For the same molecule, the TD50 at 0.5 h [7] was greater than 80 mg/kg.
Molecule `N[C@H](Cc1ccccc1)C(=O)NCc1ccccc1` has an ED50 (Mus musculus [1]) greater than 37 mg/kg, an ED50 (Mus musculus [2]) of 40 mg/kg and a minimal effective dose (Mus musculus [3]) of 81 mg/kg.
Molecule `CC(=O)N[C@@H](C(=O)NCc1ccccc1)C(C)(C)C` has an ED50 (Mus musculus [10]) greater than 300 mg/kg and a TD50 at 0.5 h [8] greater than 300 mg/kg.
`CC(=O)N[C@@H](C)C(=O)NCc1ccccc1` showed a TD50 at 0.5 h [8] of 840 mg/kg.
`C=CCOCC(N)C(=O)NCc1ccccc1` (racemic) gave an ED50 (Mus musculus [1]) of 75 mg/kg, an ED50 (Mus musculus [2]) of 45 mg/kg and a minimal effective dose (Mus musculus [3]) of 130 mg/kg. The Activity (Mus musculus [16]) was 12%.
For `CC(=O)N[C@H](CO)C(=O)NCc1ccccc1`, the TD50 at 0.5 h [8] was greater than 500 mg/kg.
